The nature of data set [1]: Cytotoxicity against mock-infected african green monkey Vero76 cells assessed as reduction in cell viability after 96 hrs by MTT assay. Type of data set: cell-based, Vero. The note with it: chlorocebus sabaeus. A general note: Tetrazolium dyes change colour on reduction, which living cells bring about.
A further data set concerns Poliovirus 1. The data set can be described thus: Antiviral activity against Sb1 virus infected in Vero76 cells assessed as reduction in virus plaque formation after 4 days by MTT assay. The format is functional, organism-based. The note with it: Enterovirus C, Sabin, Vero 76, 96 h.
Data set [2] is described as follows: Cytotoxicity against mock-infected BHK cells assessed as reduction in cell viability after 96 hrs by MTT assay. The settings on record: hamster. The format is cell-based, Mesocricetus auratus. In outline:
(§1)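 Cytotoxicity run in parallel with the antiviral assays. MDBK seeded at 6 × 10^5 and BHK at 1 × 10^6 cells/mL in maintenance medium with or without serial compound dilutions. Incubated 48–96 h at 37 °C, 5% CO2, then viability read by MTT. CC50 is the concentration reducing mock-infected cell viability by 50%.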

The subject of data set [3] is Human immunodeficiency virus 1. The data set can be described thus: Antiviral activity against HIV1 infected in MT4 cells assessed as virus-induced cytopathogenicity after 4 days. Type of data set: functional, organism-based. A general note: Cytopathic effects are the visible damage that an infection or toxin causes in cultured cells.
Data set [4] relates to Bovine viral diarrhea virus 1. The data set can be described thus: Antiviral activity against BVDV infected in MDBK cells assessed as protection against virus-induced cytopathogenicity after 4 days by MTT assay. The note with it: Bovine viral diarrhea virus isolates and strains, 96 h. Type of data set: functional, organism-based. In outline:
(§2)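 MDBK (BVDV) or BHK-21 (YFV) cells were seeded at 3 × 10^4 or 5 × 10^4 cells/well respectively and grown overnight to confluent monolayers at 37 °C in 5% CO2. Monolayers were infected at m.o.i. 0.01 in serum-free medium. After 1 h, MEM Earle's with 1% FCS was added, with or without serial compound dilutions. After 3–4 days at 37 °C, viability was read by MTT. EC50 was taken as 50% protection from virus-induced cytopathogenicity.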

In the next data set the test system is Coxsackievirus B2. The data set can be described thus: Antiviral activity against CVB2 infected in Vero76 cells assessed as reduction in virus plaque formation after 4 days by MTT assay. Type of data set: functional, organism-based. The settings on record: Enterovirus B, Vero 76, 96 h.
Data set [5] in a line: Cytotoxicity against mock-infected MDBK cells assessed as reduction in cell viability after 96 hrs by MTT assay. The settings on record: cattle. The format is cell-based, Bos taurus. The essentials:
as §1

A short description of data set [6]: Cytotoxicity against mock-infected human MT4 cells assessed as reduction in cell viability after 96 hrs by MTT assay. The format is cell-based. In outline: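 Exponentially growing MT-4 cells seeded at 1 × 10^5 cells/mL in RPMI-1640 with 10% FCS, penicillin and streptomycin, with or without serial compound dilutions. Incubated at 37 °C, 5% CO2; viability read by MTT after 96 h. CC50 is the concentration reducing mock-infected cell viability by 50%.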

Data set [7] relates to Vesicular stomatitis virus. Kind of data set: Antiviral activity against VSV infected in Vero76 cells assessed as reduction in virus plaque formation after 4 days by MTT assay. The format is functional, organism-based. The note with it: Vero 76.
The next data set deals with Yellow fever virus. The data set can be described thus: Antiviral activity against YFV infected in BHK21 cells assessed as protection against virus-induced cytopathogenicity after 4 days by MTT assay. The format is functional, organism-based. The settings on record: BHK-21, 96 h. In outline: as §2
For data set [8], the system named is Respiratory syncytial virus. Kind of data set: Antiviral activity against RSV infected in Vero76 cells assessed as reduction in virus plaque formation after 4 days by MTT assay. Type of data set: functional, organism-based. The settings on record: human respiratory syncytial virus, Vero 76, 96 h.
In a further data set the test system is Vaccinia virus. Kind of data set: Antiviral activity against VV infected in Vero76 cells assessed as reduction in virus plaque formation after 4 days by MTT assay. Type of data set: functional, organism-based. The note with it: Orthopoxvirus vaccinia; Vero 76.

Activity calls are given as the source filed them. How the calls were made is not given here. A value given as a limit tells only on which side of the number the result lay.

Regarding `CN1C=C(/N=N/c2ccc(Cl)c(Cl)c2)CCC1`, the 50% cytotoxic concentration (CC50) – broadly, the concentration giving 50% cytotoxicity – at 96 h in data set [1] was > 100 µM; in data set [2], 38 µM; in [5], 73 µM; in data set [6] it was 43 µM. For the same molecule, the concentration for a half-maximal effect (EC50) (usually the concentration giving half of the maximal effect) in the data set with Poliovirus 1 is > 100 µM; in data set [4], 7 µM; in the data set on Coxsackievirus B2, 14 µM; in the data set with Yellow fever virus, > 38 µM; in data set [8], > 100 µM. The outcome (in data set [3]; in data set [7]; with Vaccinia virus) was inactive.
Take `CN1/C(=C\N=N\c2ccccc2)C(C)(C)c2ccccc21.[O-][Cl+3]([O-])([O-])O`: the 50% cytotoxic concentration (CC50) at 96 h is 73 µM in data set [1], 47 µM in data set [2], 20 µM in data set [5] and 30 µM in [6]. In addition, the concentration for a half-maximal effect (EC50) in the data set on Poliovirus 1 was > 73 µM; in [4], > 20 µM; with Coxsackievirus B2, > 73 µM; in the data set on Yellow fever virus, > 47 µM; in data set [8], > 73 µM. The outcome (in data set [3]; in [7]; in the data set with Vaccinia virus) was inactive.
As to `Clc1ccccc1N1CCN(/C=C/N=N/c2ccccc2)CC1`, the half-maximal cytotoxic concentration (CC50) at 96 h in data set [1] was determined as 14 µM; in [2], 69 µM; in data set [5], 13 µM; in [6], 16 µM. The concentration for a half-maximal effect (EC50) in the data set on Poliovirus 1 was > 14 µM; in data set [4], > 13 µM; in the data set on Coxsackievirus B2 it was 5 µM; with Yellow fever virus, > 69 µM; in [8], 5 µM. The result (in data set [3]; in [7]; in the data set on Vaccinia virus) was inactive.
In the case of `O=[N+]([O-])c1cccc(/N=N\C2=C3CCCCN3CCC2)c1`, the 50% cytotoxic concentration (CC50) at 96 h was 90 µM in [1], 87 µM in data set [2], > 100 µM in data set [5] and 37 µM in [6]. For the same molecule, the concentration giving a half-maximal response (EC50) with Poliovirus 1 was 20 µM; in data set [4] it was 100 µM; with Coxsackievirus B2 it was 71 µM; in the data set on Yellow fever virus, > 87 µM; in data set [8], > 90 µM. Also, the result (in data set [3]; in data set [7]; in the data set with Vaccinia virus) was inactive.
With `CN1CCC/C1=C\N=N\c1cccc([N+](=O)[O-])c1`, the 50% cytotoxic concentration (CC50) at 96 h is > 100 µM in data set [1], > 100 µM in data set [2], > 100 µM in data set [5] and 25 µM in data set [6]. For the same molecule, the EC50 was > 100 µM in the data set with Poliovirus 1; 5.5 µM in [4]; > 100 µM with Coxsackievirus B2; > 100 µM with Yellow fever virus; > 100 µM in data set [8]. For the same molecule, the result (in data set [3]; in data set [7]; with Vaccinia virus) was inactive.
With `Cc1ccc(/N=N/C=C2\CCCN2Cc2ccccc2)cc1`, the half-maximal cytotoxic concentration (CC50) at 96 h in data set [1] stood at 50 µM; in data set [2] it was 25 µM; in data set [5], 22 µM; in data set [6], 10 µM. The half-maximal effective concentration (EC50) with Poliovirus 1 is > 50 µM; in data set [4], > 22 µM; in the data set with Coxsackievirus B2 it was 8 µM; in the data set on Yellow fever virus, > 25 µM; in [8], > 50 µM. Also, the result (in [3]; in data set [7]; with Vaccinia virus) was inactive.
In the case of `CN1C=C(/N=N/c2cccc(Br)c2)CCC1`, the half-maximal cytotoxic concentration (CC50) at 96 h in data set [1], in [2], in [5] and in [6] was > 100 µM throughout. Besides, the 50% effective concentration (EC50) is > 100 µM in the data set on Poliovirus 1, 19 µM in data set [4], 27 µM in the data set on Coxsackievirus B2 and 18 µM in data set [8]. Besides, the outcome (in data set [3]; in data set [7]; in the data set with Vaccinia virus) was inactive.
Take `FC(F)(F)c1cc(/N=N/C2=CN(Cc3ccccc3)CCC2)ccc1Cl`: the CC50 at 96 h in [1] is 48 µM; in [2], 32 µM; in [5], 28 µM; in [6], 43 µM. For the same molecule, the EC50 with Poliovirus 1 was > 48 µM; in data set [4], ≥ 28 µM; with Coxsackievirus B2 it was 4 µM; with Yellow fever virus, 22 µM; in [8] it was > 48 µM. Besides, the outcome (in [3]; in [7]; in the data set on Vaccinia virus) was inactive.
Consider `O=[N+]([O-])c1ccc(N2CCN(/C=C/N=N/c3ccccc3)CC2)cc1`, for which the half-maximal cytotoxic concentration (CC50) at 96 h was determined as 45 µM in [1], 48 µM in data set [2], 20 µM in [5] and 41 µM in data set [6]. Besides, the EC50 with Poliovirus 1 was > 45 µM; in data set [4], > 20 µM; with Coxsackievirus B2, 14 µM; with Yellow fever virus, 12 µM; in data set [8] it was 13 µM. Moreover, the result (in data set [3]; in data set [7]; with Vaccinia virus) was inactive.
On to `CCOC(=O)N1CCN(/C=C/N=N/c2ccccc2)CC1`, for which the half-maximal cytotoxic concentration (CC50) at 96 h in [1] was 30 µM; in [2] it was > 100 µM; in [5], 13 µM; in data set [6], 17 µM. The EC50 in the data set with Poliovirus 1 was > 30 µM; in data set [4], > 13 µM; in the data set with Coxsackievirus B2, 12 µM; in the data set on Yellow fever virus, > 100 µM; in data set [8], 4 µM. Further, the result (in data set [3]; in data set [7]; in the data set on Vaccinia virus) was inactive.
Take `O=c1cnn([C@@H]2O[C@H](CO)[C@@H](O)[C@H]2O)c(=O)[nH]1` [6-AZAURIDINE]: the CC50 at 96 h in data set [1] was 20 µM; in data set [2], > 100 µM; in [5] it was > 100 µM; in data set [6] it was 2 µM. Further, the concentration for a half-maximal effect (EC50) with Poliovirus 1 is > 20 µM; in [4], > 100 µM; in the data set on Coxsackievirus B2, > 20 µM; in the data set with Yellow fever virus, 26 µM; in data set [8], 1.2 µM.
Regarding `C[C@@]1(O)[C@H](O)[C@@H](CO)O[C@H]1n1cnc2c(=O)[nH]c(N)nc21` [2'-B-METHYL-GUANOSINE], the CC50 at 96 h in data set [1] is > 100 µM; in data set [2], 90 µM; in data set [5], > 100 µM; in [6], > 100 µM. For the same molecule, the EC50 in the data set with Poliovirus 1 was > 100 µM; in [4], 1.7 µM; with Coxsackievirus B2, 20 µM; with Yellow fever virus, 1 µM; in data set [8] it was > 100 µM.
Take `CN1C=C(/N=N/c2ccc(Cl)c(C(F)(F)F)c2)CCC1`: the cytotoxic concentration (CC50) at 96 h in [1] was determined as 90 µM; in [2], 44 µM; in data set [5] it was 28 µM; in [6], 62 µM. Also, the EC50 in the data set on Poliovirus 1 is > 90 µM; in the data set on Coxsackievirus B2, 34 µM; in the data set with Yellow fever virus, > 44 µM; in data set [8], > 90 µM. Besides, the result (in data set [3]; in [7]; in the data set on Vaccinia virus) was inactive.

Values taken from ChEMBL document CHEMBL1144182, “Antimicrobial and cytotoxic arylazoenamines. Part III: antiviral activity of selected classes of arylazoenamines” (Bioorg Med Chem, 2008).
